Laboratory results published in ChEMBL document CHEMBL1135880, “Synthesis and X-ray studies of chiral allosteric modifiers of hemoglobin” (J Med Chem, 2002).

Tests used:
[1] = target: T1, Hemoglobin HbA (Homo sapiens) (UniProt P69905+P68871); test: Ability to right-shift the oxygen equilibrium curves (OECs) quantified by ability to increase in P50 at which Hb was 50% saturated with oxygen in the […] of the effector.; format: functional
[2] = target: T1, Hemoglobin HbA (Homo sapiens); test: Ability to right-shift the oxygen equilibrium curves (OECs) quantified by ability to increase in P50 at which Hb was 50% saturated with oxygen in the presence of the effector at the concentration of 5 mM.; format: functional
Method in brief: (§1)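 Human whole blood; DMSO stock 200 mM, final 5 mM effector, DMSO-only control. Duplicate samples equilibrated ~10 min at 37 °C in tonometers against gas mixtures of 2.95%, 5.85% and 8.75% O2 with 5.8% CO2, balance N2. pO2 and sO2 read on blood gas analyzer and co-oximeter. P50 and n50 from nonlinear regression; ΔP50 = P50 effector − P50 control.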

[3] = target: T1, Hemoglobin HbA (Homo sapiens); test: Oxygen pressure in mmHg at which Hb is 50% saturated with oxygen at 50-60 uM heme concentration and in the presence of 0.5 mM effector.; format: functional
[4] = target: T1, Hemoglobin HbA (Homo sapiens); test: The difference in the partial pressure of oxygen at 50% saturated Hb; format: functional; method in brief: as §1
[5] = target: T1, Hemoglobin HbA (Homo sapiens); test: Ability to right-shift the oxygen equilibrium curves (OECs) quantified by ability to increase in P50 in whole blood analyses.; format: functional, tissue-based; method in brief: as §1
[6] = target: T1, Hemoglobin HbA (Homo sapiens); test: Ratio of […] (P50 control value with no effector present 5.0 mmHg, in case of DMSO is 4.7 mmHg ); format: functional
[7] = target: T1, Hemoglobin HbA (Homo sapiens); test: The Hill coefficient at 50% saturation (n50) between 40 and 60% oxygen saturation (n50 control value with no effector present, 2.7).; format: protein-complex assay
[8] = target: T1, Hemoglobin HbA (Homo sapiens); test: The Hill coefficient at 50% saturation (n50) in the presence of effector.; format: protein-complex assay; method in brief: as §1
[9] = target: T1, Hemoglobin HbA (Homo sapiens); test: Ability to right-shift the oxygen equilibrium curves (OECs) quantified by ability to increase in P50 at which Hb was 50% saturated with oxygen in the […] of the effector at the concentration of 5 mM.; format: functional; method in brief: as §1

T1 sequence (P68871 2-147 partner limits assumed): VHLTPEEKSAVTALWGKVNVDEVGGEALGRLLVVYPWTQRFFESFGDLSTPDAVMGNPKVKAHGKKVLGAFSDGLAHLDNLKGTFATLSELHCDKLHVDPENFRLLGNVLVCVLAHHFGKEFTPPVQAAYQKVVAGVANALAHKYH
T1 sequence (P69905 2-142 limits assumed): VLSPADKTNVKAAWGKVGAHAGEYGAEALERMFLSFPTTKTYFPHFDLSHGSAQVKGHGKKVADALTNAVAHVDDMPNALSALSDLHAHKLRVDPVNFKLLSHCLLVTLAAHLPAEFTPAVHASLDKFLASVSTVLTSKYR

SMILES | P50e [1] | P50e [2] | P50e [3] | Delta P50 [4] | P50c [5] | P50e / P50c [6] | Hill coefficient (n50) [7] | n50e [8] | P50e [9]
Cc1cc(C)cc(NC(=O)Cc2ccc(OC3(C(=O)N[C@H](CCC(=O)O)C(=O)O)CCCC3)cc2)c1 | 50.1 mmHg | 51.4 mmHg | 16.8 mmHg | 22.5 | 28.3 mmHg | 3.4 | 2.6 | 2 | –
Cc1cc(C)cc(NC(=O)Cc2ccc(OC3(C(=O)O)CCCC3)cc2)c1 | 67.7 mmHg | 74.7 mmHg | – | 42.3 | 28.9 mmHg | 5.1 | 2.4 | 1.7 | –
Cc1cc(C)cc(NC(=O)Cc2ccc(OC3(C(=O)N[C@H](Cc4ccc5[nH]ccc5c4)C(=O)O)CCCC3)cc2)c1 | – | 49.9 mmHg | 37.1 mmHg | 20 | 28.7 mmHg | 7.4 | 2.1 | 2.1 | 47.5 mmHg
Cc1cc(C)cc(NC(=O)Cc2ccc(OC3(C(=O)N[C@@H](Cc4ccc5[nH]ccc5c4)C(=O)O)CCCC3)cc2)c1 | 47.2 mmHg | 48.8 mmHg | 37 mmHg | 20.2 | 27.9 mmHg | 7.4 | 2.3 | 2 | –
Cc1cc(C)cc(NC(=O)Cc2ccc(OC3(C(=O)N[C@H](Cc4ccc(O)cc4)C(=O)O)CCCC3)cc2)c1 | 47 mmHg | 49 mmHg | 48.6 mmHg | 20.8 | 27.2 mmHg | 9.7 | 2.3 | 2 | –
Cc1cc(C)cc(NC(=O)Cc2ccc(OC3(C(=O)N4CCC[C@H]4C(=O)O)CCCC3)cc2)c1 | 41.1 mmHg | 42.5 mmHg | 13.5 mmHg | 17 | 24.8 mmHg | 2.7 | 2.7 | 2.3 | –
Cc1cc(C)cc(NC(=O)Cc2ccc(OC3(C(=O)NCC(=O)O)CCCC3)cc2)c1 | 50 mmHg | 52.6 mmHg | 12 mmHg | 25.1 | 26.2 mmHg | 2.4 | 2.6 | 2.1 | –
Cc1cc(C)cc(NC(=O)Cc2ccc(OC3(C(=O)N[C@@H](Cc4ccccc4)C(=O)O)CCCC3)cc2)c1 | 64.1 mmHg | 67.5 mmHg | 12.4 mmHg | 38.4 | 27.4 mmHg | 2.6 | 2.7 | 1.8 | –
Cc1cc(C)cc(NC(=O)Cc2ccc(OC3(C(=O)N[C@@H](CCCCNC(=O)OCc4ccccc4)C(=O)O)CCCC3)cc2)c1 | 39.5 mmHg | 45 mmHg | 29.5 mmHg | 14 | 28.3 mmHg | 5.9 | 2.4 | 2.1 | –
Cc1cc(C)cc(NC(=O)Cc2ccc(OC3(C(=O)N[C@H](CSCc4ccccc4)C(=O)O)CCCC3)cc2)c1 | 30.6 mmHg | 33.3 mmHg | 43 mmHg | 7.2 | 24.8 mmHg | 8.6 | 2.1 | 2.3 | –
Cc1cc(C)cc(NC(=O)Cc2ccc(OC3(C(=O)N[C@H](CCCCN)C(=O)O)CCCC3)cc2)c1 | 26.7 mmHg | 28.6 mmHg | 8.1 mmHg | -0.6 | 28.3 mmHg | 1.6 | 2.4 | 2.7 | –
Cc1cc(C)cc(NC(=O)Cc2ccc(OC3(C(=O)N[C@H](Cc4ccccc4)C(=O)O)CCCC3)cc2)c1 | 48.1 mmHg | 49.8 mmHg | 8.2 mmHg | 20.3 | 28.7 mmHg | 1.7 | 2.6 | 1.9 | –
Cc1cc(C)cc(NC(=O)Cc2ccc(OC3(C(=O)N[C@@H](CCCCN)C(=O)O)CCCC3)cc2)c1 | 27.2 mmHg | 29 mmHg | 5.8 mmHg | -0.2 | 28.3 mmHg | 1.2 | 2.3 | 2.7 | –
Cc1cc(C)cc(NC(=O)Cc2ccc(OC(C)(C)C(=O)O)cc2)c1 | 80 mmHg | 82.6 mmHg | – | 51.5 | 29.8 mmHg | 4.7 | 2.3 | 1.5 | –
Cc1cc(C)cc(NC(=O)Cc2ccc(OC3(C(=O)N[C@H](CCCCNC(=O)OCc4ccccc4)C(=O)O)CCCC3)cc2)c1 | 27.6 mmHg | 28.2 mmHg | 22.4 mmHg | 0.4 | 27.5 mmHg | 4.5 | 2.5 | 2.5 | –

More lines, now with the values ahead:

P50e [1] | P50e [2] | P50e [3] | Delta P50 [4] | P50c [5] | P50e / P50c [6] | Hill coefficient (n50) [7] | n50e [8] | P50e [9] | SMILES
42.8 mmHg | 46.2 mmHg | 10.5 mmHg | 17.6 | 26.8 mmHg | 2.1 | 2.7 | 2.1 | – | Cc1cc(C)cc(NC(=O)Cc2ccc(OC3(C(=O)N[C@@H](C)C(=O)O)CCCC3)cc2)c1
38.9 mmHg | 40.6 mmHg | 12.3 mmHg | 13.2 | 26.5 mmHg | 2.5 | 2.6 | 2.3 | – | CC[C@@H](C)[C@@H](NC(=O)C1(Oc2ccc(CC(=O)Nc3cc(C)cc(C)c3)cc2)CCCC1)C(=O)O
70.6 mmHg | 71.3 mmHg | 21.3 mmHg | 41.5 | 29.4 mmHg | 4.3 | 2.7 | 1.8 | – | Cc1cc(C)cc(NC(=O)Cc2ccc(OC3(C(=O)N[C@@H](CC(C)C)C(=O)O)CCCC3)cc2)c1
56.6 mmHg | 57.3 mmHg | 13.9 mmHg | 30.2 | 26.7 mmHg | 2.8 | 2.6 | 1.9 | – | Cc1cc(C)cc(NC(=O)Cc2ccc(OC3(C(=O)N[C@@H](C(=O)O)C(C)C)CCCC3)cc2)c1
44.8 mmHg | 45.5 mmHg | 9.5 mmHg | 20.6 | 24.5 mmHg | 1.9 | 2.8 | 2.1 | – | CSCC[C@@H](NC(=O)C1(Oc2ccc(CC(=O)Nc3cc(C)cc(C)c3)cc2)CCCC1)C(=O)O
39.7 mmHg | 41.1 mmHg | 14.3 mmHg | 12.9 | 27.5 mmHg | 2.9 | 2.6 | 2.2 | – | Cc1cc(C)cc(NC(=O)Cc2ccc(OC3(C(=O)N[C@@H](C(=O)O)C(C)O)CCCC3)cc2)c1 (some centres not stated)
31.1 mmHg | 34 mmHg | 11.2 mmHg | 5.4 | 27.1 mmHg | 2.3 | 2.6 | 2.1 | – | Cc1cc(C)cc(NC(=O)Cc2ccc(OC3(C(=O)N[C@H](CO)C(=O)O)CCCC3)cc2)c1
50.2 mmHg | 55.3 mmHg | 16.1 mmHg | 26.6 | 26.2 mmHg | 3.2 | 2.6 | 1.9 | – | Cc1cc(C)cc(NC(=O)Cc2ccc(OC3(C(=O)N[C@H](CC(=O)O)C(=O)O)CCCC3)cc2)c1
53.9 mmHg | 54.8 mmHg | 13 mmHg | 28.6 | 25.7 mmHg | 2.6 | 2.7 | 2 | – | Cc1cc(C)cc(NC(=O)Cc2ccc(OC3(C(=O)N[C@H](C(=O)O)C(C)C)CCCC3)cc2)c1
50.7 mmHg | 56.8 mmHg | 18.1 mmHg | 26.6 | 27.1 mmHg | 3.6 | 2.6 | 2.3 | – | CSCC[C@H](NC(=O)C1(Oc2ccc(CC(=O)Nc3cc(C)cc(C)c3)cc2)CCCC1)C(=O)O
50.3 mmHg | 52.1 mmHg | 13.8 mmHg | 21.9 | 29.4 mmHg | 2.8 | 2.6 | 1.7 | – | Cc1cc(C)cc(NC(=O)Cc2ccc(OC3(C(=O)N[C@H](C)C(=O)O)CCCC3)cc2)c1
41.9 mmHg | 42.6 mmHg | 9.4 mmHg | 15.2 | 27.1 mmHg | 1.9 | 2.6 | 2.3 | – | Cc1cc(C)cc(NC(=O)Cc2ccc(OC3(C(=O)N[C@H](CC(C)C)C(=O)O)CCCC3)cc2)c1
38.7 mmHg | 44.7 mmHg | 17.1 mmHg | 15.5 | 26.2 mmHg | 3.4 | 2.6 | 2.3 | – | Cc1cc(C)cc(NC(=O)Cc2ccc(OC3(C(=O)N[C@@H](CO)C(=O)O)CCCC3)cc2)c1
